Measured values published in ChEMBL document CHEMBL4334422, “Toxicities and beneficial protection of H2S donors based on nonsteroidal anti-inflammatory drugs” (Medchemcomm, 2019).
Active and inactive are the calls of the source.

Experiments:
[1] = Toxicity in Wistar kyoto rat assessed as inflammatory cell infiltration in gastric mucosa at 6.1 mg/kg, ip administered for 14 days by H and E staining based optical microscopic method; assay type: organism-based; details: in vivo, 336 h
Procedure, shortened: (§1)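 WKY rats, 3 per group, were dosed for 14 days, with the compound at 10 mg/kg per dose and the ibuprofen comparator at 6.1 mg/kg. Rats were anaesthetised with ether and killed by cervical dislocation. Stomach and intestine were sectioned at 5-10 µm, stained with haematoxylin and eosin, and examined by optical microscopy.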

Rattus norvegicus [2] = assay: Cardioprotective activity in SHR rat assessed as myocardial fiber melting at 10 mg/kg, ip administered for 14 days by TEM analysis; assay type: functional, organism-based
Procedure, shortened: (§2)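 SHRs were given 10 mg·kg⁻¹ intraperitoneally per day for 14 consecutive days, with an ibuprofen comparator and a normal control. Myocardial tissue was then removed. Sections were HE-stained for light microscopy and also examined by transmission electron microscopy at 6000, 10000 and 20000-fold.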

Rattus norvegicus [3] = assay: Cardioprotective activity in SHR rat assessed as myocardial fibrous submucosal swelling at 10 mg/kg, ip administered for 14 days by TEM analysis; assay type: functional, organism-based; procedure, shortened: as §2
[4] = Cardiotoxicity in SHR rat assessed as increase in muscle bundle gaps at 10 mg/kg, ip administered for 14 days by H and E staining based microscopic assay; assay type: toxicity, organism-based; details: in vivo, 336 h; procedure, shortened: as §2
Rattus norvegicus [5] = assay: Cardioprotective activity in SHR rat assessed as myocardial contraction band formation at 10 mg/kg, ip administered for 14 days by TEM analysis; assay type: functional, organism-based; procedure, shortened: as §2
[6] = Cardiotoxicity in SHR rat assessed as appearance of myocardial interstitial collagen fibers at 10 mg/kg, ip administered for 14 days by H and E staining based microscopic assay; assay type: toxicity, organism-based; details: in vivo, 336 h; procedure, shortened: as §2
Rattus norvegicus [7] = assay: Cardioprotective activity in SHR rat assessed as ventricular pumping dysfunction at 10 mg/kg, ip administered for 14 days by TEM analysis; assay type: functional, organism-based; procedure, shortened: as §2
[8] = Toxicity in Wistar kyoto rat assessed as hyperemia in intestinal mucosa at 6.1 mg/kg, ip administered for 14 days by H and E staining based optical microscopic method; assay type: organism-based; details: in vivo, 336 h; procedure, shortened: as §1
[9] = Toxicity in Wistar kyoto rat assessed as inflammatory cell infiltration in gastrointestinal tissue at 6.1 mg/kg, ip administered for 14 days by H and E staining based optical microscopic method; assay type: organism-based; details: in vivo, 336 h; procedure, shortened: as §1
[10] = Cardiotoxicity in SHR rat assessed as reduction in muscle bundle gaps at 10 mg/kg, ip administered for 14 days by H and E staining based microscopic assay; assay type: toxicity, organism-based; details: in vivo, 336 h; procedure, shortened: as §2
Rattus norvegicus [11] = assay: Cardioprotective activity in SHR rat assessed as swollen myocardial interstitial vascular at 10 mg/kg, ip administered for 14 days by TEM analysis; assay type: functional, organism-based; procedure, shortened: as §2
Rattus norvegicus [12] = assay: Cardioprotective activity in SHR rat assessed as loosen myocardial fibers at 10 mg/kg, ip administered for 14 days by TEM analysis; assay type: functional, organism-based; procedure, shortened: as §2
[13] = Toxicity in Wistar kyoto rat assessed as swollen gastric mucosal cells at 6.1 mg/kg, ip administered for 14 days by H and E staining based optical microscopic method; assay type: organism-based; details: in vivo, 336 h; procedure, shortened: as §1
Rattus norvegicus [14] = assay: Cardioprotective activity in SHR rat assessed as swollen myocardial mitochondria at 10 mg/kg, ip administered for 14 days by TEM analysis; assay type: functional, organism-based; procedure, shortened: as §2
H9c2 [15] = assay: Cytotoxicity against rat H9c2 cells assessed as reduction in cell viability at 10 to 80 uM incubated for 24 hrs; assay type: cell-based; details: h9c2, 24 h
Procedure, shortened: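 Rat cardiac H9c2 cells were grown in DMEM with 10% FBS and penicillin/streptomycin at 37 °C and 5% CO₂. They were seeded at 5×10⁴ cells/mL and allowed to adhere for 8 h. Cells were exposed to 10, 40 or 80 µM compound for 24 h, and survival was compared with untreated cells.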

[16] = Toxicity in Wistar kyoto rat assessed as intestinal mucosal edema at 6.1 mg/kg, ip administered for 14 days by H and E staining based optical microscopic method; assay type: organism-based; details: in vivo, 336 h; procedure, shortened: as §1
[17] = Cardiotoxicity in SHR rat assessed as collagen fibers stained in interstitium at 10 mg/kg, ip administered for 14 days by H and E staining based microscopic assay; assay type: toxicity, organism-based; details: in vivo, 336 h; procedure, shortened: as §2
[18] = Cardiotoxicity in SHR rat assessed as coarser myocardial fiber formation at 10 mg/kg, ip administered for 14 days by H and E staining based microscopic assay; assay type: toxicity, organism-based; details: in vivo, 336 h; procedure, shortened: as §2
[19] = Cardiotoxicity in SHR rat assessed as neatly arranged myocardial fibers at 10 mg/kg, ip administered for 14 days by H and E staining based microscopic assay; assay type: toxicity, organism-based; details: in vivo, 336 h; procedure, shortened: as §2
[20] = Toxicity in Wistar kyoto rat assessed as hyperemia in gastrointestinal tissue at 6.1 mg/kg, ip administered for 14 days by H and E staining based optical microscopic method; assay type: organism-based; details: in vivo, 336 h
Procedure, shortened: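 WKY rats (3 per group) were dosed for 14 days with ibuprofen at 6.1 mg·kg⁻¹ per day or test compound at 10 mg·kg⁻¹. Rats were killed by cervical dislocation after ether anaesthesia. Stomach and intestine were cut into 5–10 µm sections, HE-stained and examined by optical microscopy.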

Rattus norvegicus [21] = assay: Cardioprotective activity in SHR rat assessed as myocardial disk dissociation at 10 mg/kg, ip administered for 14 days by TEM analysis; assay type: functional, organism-based; procedure, shortened: as §2
H9c2 [22] = assay: Cytoprotective activity against H2O2-induced toxicity in rat H9c2 cells assessed as increase in cell repair at 10 to 80 uM pretreated with compound followed by H2O2 addition and measured after 1 to 8 hrs by giemsa staining based microscopic method; assay type: functional
Procedure, shortened: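 H9c2 cells were injured with H₂O₂ (400 µM) for 1, 4 or 8 h to give light, medium and heavy damage, in the presence of compound at 10–80 µM. Acetaminophen or ibuprofen served as controls. Viability was measured as mean ± SD of three experiments. SOD and MDA contents were measured as mean ± SD of four experiments. Morphology was assessed by Giemsa staining under light microscopy.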

Rattus norvegicus [23] = assay: Antihypertensive activity in spontaneously hypertensive Wistar kyoto rat assessed as reduction in systolic arterial pressure at 10 mg/kg, ip administered for 6 hrs and measured every 30 mins post treatment by tail-cuff method; assay type: functional
Procedure, shortened: (§3)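 Male SHRs (8 weeks, 300 ± 25 g; 6 per group), given compound intraperitoneally once daily at 8 am in 0.5% (w/v) sodium carboxymethyl cellulose/DMSO 3/1 (v/v), 2 mL·kg⁻¹. Vehicle-treated SHR and WKY controls. SBP, DBP and heart rate were measured by tail-cuff on awake, restrained rats before dosing, then every 30 min for 6 h. Values are mean ± SD of four independent experiments.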

Rattus norvegicus [24] = assay: Antihypertensive activity in spontaneously hypertensive Wistar kyoto rat assessed as reduction in diastolic arterial pressure at 10 mg/kg, ip administered for 6 hrs and measured every 30 mins post treatment by tail-cuff method; assay type: functional; procedure, shortened: as §3

Measured: Activity

CC(C)Cc1ccc(C(C)C(=O)O)cc1 (configuration not stated) [IBUPROFEN]
Toxic: [1] | [8] | [9] | [13] | [16] | [20]
Active: [4] | [6] | [10] | [17] | [18]
Non-Toxic: H9c2 [15] | [19]
active: Rattus norvegicus [2] | Rattus norvegicus [3] | Rattus norvegicus [5] | Rattus norvegicus [7] | Rattus norvegicus [11] | Rattus norvegicus [12] | Rattus norvegicus [14] | Rattus norvegicus [21]

CC(=O)Nc1ccc(O)cc1 [ACETAMINOPHEN]
active: H9c2 [22]
Non-Toxic: H9c2 [15]

COC(=O)C1=C(C)NC(C)=C(C(=O)OC)C1c1ccccc1[N+](=O)[O-]
inactive: Rattus norvegicus [23] | Rattus norvegicus [24]

C[C@H](CS)C(=O)N1CCC[C@H]1C(=O)O
inactive: Rattus norvegicus [23] | Rattus norvegicus [24]
